In ChEMBL document CHEMBL3621107, “Ring fusion strategy for synthesis and lead optimization of sulfur-substituted anthra[1,2-c][1,2,5]thiadiazole-6,11-dione derivatives as promising scaffold of antitumor agents” (Eur J Med Chem, 2015):

Columns and labels:
Format in all cases: functional
[1] = Cytotoxicity against human leukemia cells assessed as growth inhibition after 48 hrs by SRB assay; settings: Leukemia cell
Outline: (§1)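 Values come from the NCI-60 five-dose panel (0.01–100 µM). The subpanel MID is the mean GI50 over the lines of that tumour subpanel. The selectivity ratio is the full-panel MID divided by the subpanel MID; 3–6 is rated moderate and >6 high.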

[2] = Cytotoxicity against human breast cancer cells assessed as growth inhibition after 48 hrs by SRB assay; settings: Cancer cell lines; outline: as §1
HOP-92 = experiment: Cytotoxicity against human HOP92 cells after 48 hrs by SRB assay; settings: HOP-92, 48 h
Outline: (§2)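 NCI-60 human tumour cell panel screen, second stage, run by the NCI Developmental Therapeutics Program. Compounds were tested at five concentrations (0.01, 0.1, 1, 10 and 100 μM). Percentage growth was plotted against log10 concentration for each cell line. GI50, TGI and LC50 were taken from these dose-response curves.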

HCT-116 = experiment: Cytotoxicity against human HCT116 cells after 48 hrs by SRB assay; settings: HCT-116, 48 h; for CC50: read-out: LC50 (the source's name); outline: as §2
[3] = Cytotoxicity against human ovarian cancer cells assessed as growth inhibition after 48 hrs by SRB assay; settings: Cancer cell lines; outline: as §1
OVCAR-8 = experiment: Cytotoxicity against human OVCAR8 cells after 48 hrs by SRB assay; settings: OVCAR-8, 48 h; for CC50: read-out: LC50 (the source's name)
Outline: (§3)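 Second-stage NCI-60 panel run by the NCI Developmental Therapeutics Program, covering nine tumour subpanels. Five concentrations were tested: 0.01, 0.1, 1, 10 and 100 μM. Percentage growth at each level was plotted against log10 drug concentration. GI50, TGI and LC50 were read from these dose-response curves. Subpanel MID values were divided into the full-panel MID to give selectivity ratios.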

[4] = Cytotoxicity against human prostate cancer cells assessed as growth inhibition after 48 hrs by SRB assay; settings: Cancer cell lines; outline: as §1
NCI-H460 = experiment: Cytotoxicity against human NCI-H460 cells after 48 hrs by SRB assay; settings: NCI-H460, 48 h; outline: as §3
OVCAR-4 = experiment: Cytotoxicity against human OVCAR4 cells after 48 hrs by SRB assay; settings: OVCAR-4, 48 h; outline: as §3
SF-539 = experiment: Cytotoxicity against human SF539 cells after 48 hrs by SRB assay; settings: SF-539, 48 h; outline: as §3
OVCAR-5 = experiment: Cytotoxicity against human OVCAR5 cells after 48 hrs by SRB assay; settings: OVCAR-5, 48 h; outline: as §3
MDA-MB-468 = experiment: Cytotoxicity against human MDA-MB-468 cells after 48 hrs by SRB assay; settings: MDA-MB-468, 48 h; outline: as §3
HCT-15 = experiment: Cytotoxicity against human HCT15 cells after 48 hrs by SRB assay; settings: HCT-15, 48 h; outline: as §2
MDA-MB-435 = experiment: Cytotoxicity against human MDA-MB-435 cells after 48 hrs by SRB assay; settings: MDA-MB-435, 48 h; outline: as §3
M14 = experiment: Cytotoxicity against human M14 cells after 48 hrs by SRB assay; settings: M14, 48 h; outline: as §2
MDA-MB-231 = experiment: Cytotoxicity against human MDA-MB-231 cells after 48 hrs by SRB assay; settings: MDA-MB-231, 48 h; outline: as §3
NCI/ADR-RES = experiment: Cytotoxicity against human NCI/ADR-RES cells after 48 hrs by SRB assay; outline: as §3
HL-60(TB) = experiment: Cytotoxicity against human HL-60(TB) cells after 48 hrs by SRB assay; settings: HL-60, 48 h
Outline: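 NCI Developmental Therapeutics Program 60-cell-line screen, second stage: cells exposed to five concentrations (0.01, 0.1, 1, 10 and 100 μM). Growth is plotted against log10 concentration for each line, and GI50, TGI and LC50 are read from the dose-response curves.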

SK-MEL-5 = experiment: Cytotoxicity against human SK-MEL-5 cells after 48 hrs by SRB assay; settings: SK-MEL-5, 48 h; outline: as §3
SNB-19 = experiment: Cytotoxicity against human SNB19 cells after 48 hrs by SRB assay; settings: SNB-19, 48 h; outline: as §3
CAKI-1 = experiment: Cytotoxicity against human Caki1 cells after 48 hrs by SRB assay; settings: CAKI-1, 48 h; outline: as §2
CCRF-CEM = experiment: Cytotoxicity against human CCRF-CEM cells after 48 hrs by SRB assay; outline: as §2
TK-10 = experiment: Cytotoxicity against human TK10 cells after 48 hrs by SRB assay; settings: TK-10, 48 h
Outline: (§4)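 NCI-60 five-dose study run by NCI DTP at 0.01, 0.1, 1, 10 and 100 µM. Percentage growth at each level was plotted against log10 concentration for each line, and GI50, TGI and LC50 were read from the dose-response curves.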

SK-MEL-2 = experiment: Cytotoxicity against human SK-MEL-2 cells after 48 hrs by SRB assay; settings: SK-MEL-2, 48 h; outline: as §3
[5] = Cytotoxicity against human non-small cell lung cancer cells assessed as growth inhibition after 48 hrs by SRB assay; settings: Cancer cell lines; outline: as §1
BT-549 = experiment: Cytotoxicity against human BT549 cells after 48 hrs by SRB assay; settings: BT-549, 48 h; outline: as §2
SW-620 = experiment: Cytotoxicity against human SW620 cells after 48 hrs by SRB assay; settings: SW-620, 48 h; outline: as §4
[6] = Cytotoxicity against human renal cancer cells assessed as growth inhibition after 48 hrs by SRB assay; settings: Cancer cell lines; outline: as §1
OVCAR-3 = experiment: Cytotoxicity against human OVCAR3 cells after 48 hrs by SRB assay; settings: OVCAR-3, 48 h; for CC50: read-out: LC50 (the source's name); outline: as §3

SMILES: O=C1c2ccccc2C(=O)c2c1cc(Sc1cccc(Cl)c1)c1nsnc21
- GI50 [1]: 1.59 µM
- GI50 [2]: 1.52 µM
- GI50 (HOP-92): 2.3 µM
- LC50 (concentration giving 50% net cell kill) (HOP-92): 15.8 µM
- TGI (HOP-92): 5.23 µM
- GI50 (HCT-116): 0.44 µM
- TGI (HCT-116): 2.66 µM
- CC50 (HCT-116): 16.3 µM
- GI50 [3]: 1.52 µM
- GI50 (OVCAR-8): 0.59 µM
- TGI (OVCAR-8): 2260 nM
- CC50 (OVCAR-8): 6.81 µM
- GI50 [4]: 2.27 µM
- GI50 (NCI-H460): 4.29 µM
- LC50 (concentration killing 50% of cells) (NCI-H460): 75.8 µM
- TGI (NCI-H460): 18.9 µM
- GI50 (OVCAR-4): 310 nM
- LC50 (OVCAR-4): 6.71 µM
- TGI (OVCAR-4): 0.94 µM
- GI50 (SF-539): 2.19 µM
- LC50 (SF-539): 7.55 µM
- TGI (SF-539): 4.07 µM
- GI50 (OVCAR-5): 2.74 µM
- LC50 (OVCAR-5): 68.2 µM
- TGI (OVCAR-5): 6.08 µM
- GI50 (MDA-MB-468): 950 nM
- LC50 (MDA-MB-468): 5.1 µM
- TGI (MDA-MB-468): 2230 nM
- GI50 (HCT-15): 2.71 µM
- LC50 (HCT-15): 47.1 µM
- TGI (HCT-15): 11.3 µM
- GI50 (MDA-MB-435): 1.53 µM
- LC50 (MDA-MB-435): 7.24 µM
- TGI (MDA-MB-435): 3.33 µM
- GI50 (M14): 1.66 µM
- LC50 (M14): 6.94 µM
- TGI (M14): 3.39 µM
- GI50 (MDA-MB-231): 0.37 µM
- LC50 (concentration killing 50% of cells) (MDA-MB-231): 31.6 µM
- TGI (MDA-MB-231): 4.1 µM
- GI50 (NCI/ADR-RES): 0.5 µM
- LC50 (concentration killing 50% of cells) (NCI/ADR-RES): > 100 µM
- TGI (NCI/ADR-RES): 4.59 µM
- GI50 (HL-60(TB)): 2.51 µM
- LC50 (HL-60(TB)): > 100 µM
- TGI (HL-60(TB)): 6.71 µM
- GI50 (SK-MEL-5): 0.99 µM
- LC50 (SK-MEL-5): 4.87 µM
- TGI (SK-MEL-5): 2.21 µM
- GI50 (SNB-19): 8.64 µM
- LC50 (SNB-19): 47.1 µM
- TGI (SNB-19): 21.2 µM
- GI50 (CAKI-1): 2.67 µM
- LC50 (concentration causing 50% net cell kill) (CAKI-1): > 100 µM
- TGI (CAKI-1): 9.15 µM
- GI50 (CCRF-CEM): 560 nM
- LC50 (CCRF-CEM): > 100 µM
- TGI (CCRF-CEM): 6.26 µM
- GI50 (TK-10): 5.31 µM
- LC50 (concentration killing 50% of cells) (TK-10): 39.9 µM
- TGI (TK-10): 14.8 µM
- GI50 (SK-MEL-2): 2.34 µM
- LC50 (SK-MEL-2): 9.87 µM
- TGI (SK-MEL-2): 4.81 µM
- GI50 [5]: 5.84 µM
- GI50 (BT-549): 3.27 µM
- LC50 (BT-549): 40.3 µM
- TGI (BT-549): 15.1 µM
- GI50 (SW-620): 2.29 µM
- LC50 (50% lethal concentration) (SW-620): 28.3 µM
- TGI (SW-620): 5.21 µM
- GI50 [6]: 3.81 µM
- GI50 (OVCAR-3): 0.45 µM
- TGI (OVCAR-3): 1.74 µM
- CC50 (OVCAR-3): 6.5 µM

SMILES: O=C1c2ccccc2C(=O)c2c1cc(Sc1ccccc1Br)c1nsnc21
- GI50 [1]: 12.8 µM
- GI50 [2]: 9.62 µM
- GI50 (HOP-92): 18.4 µM
- LC50 (concentration giving 50% net cell kill) (HOP-92): > 50 µM
- TGI (HOP-92): > 50 µM
- GI50 (HCT-116): 7.87 µM
- TGI (HCT-116): 19.9 µM
- CC50 (HCT-116): > 50 µM
- GI50 [3]: 11.2 µM
- GI50 (OVCAR-8): 11.1 µM
- TGI (OVCAR-8): > 50000 nM
- CC50 (OVCAR-8): > 50 µM
- GI50 [4]: 18.2 µM
- GI50 (NCI-H460): 36.1 µM
- LC50 (concentration killing 50% of cells) (NCI-H460): > 50 µM
- TGI (NCI-H460): > 50 µM
- GI50 (OVCAR-4): 2780 nM
- LC50 (OVCAR-4): 30.1 µM
- TGI (OVCAR-4): 10.1 µM
- GI50 (SF-539): 10.3 µM
- LC50 (SF-539): 40.5 µM
- TGI (SF-539): 20.5 µM
- GI50 (OVCAR-5): 3.44 µM
- LC50 (OVCAR-5): > 50 µM
- TGI (OVCAR-5): > 50 µM
- GI50 (MDA-MB-468): 950 nM
- LC50 (MDA-MB-468): 4.2 µM
- TGI (MDA-MB-468): 2000 nM
- GI50 (HCT-15): 12.3 µM
- LC50 (HCT-15): > 50 µM
- TGI (HCT-15): > 50 µM
- GI50 (MDA-MB-435): 9.23 µM
- LC50 (MDA-MB-435): 32.7 µM
- TGI (MDA-MB-435): 17.4 µM
- GI50 (M14): 17.4 µM
- LC50 (M14): > 50 µM
- TGI (M14): > 50 µM
- GI50 (MDA-MB-231): 7.52 µM
- LC50 (concentration killing 50% of cells) (MDA-MB-231): > 50 µM
- TGI (MDA-MB-231): 37.3 µM
- GI50 (NCI/ADR-RES): 10.4 µM
- LC50 (concentration killing 50% of cells) (NCI/ADR-RES): > 50 µM
- TGI (NCI/ADR-RES): 36.9 µM
- GI50 (HL-60(TB)): 17.8 µM
- LC50 (HL-60(TB)): > 50 µM
- TGI (HL-60(TB)): > 50 µM
- GI50 (SK-MEL-5): 5.08 µM
- LC50 (SK-MEL-5): 24.3 µM
- TGI (SK-MEL-5): 11.1 µM
- GI50 (SNB-19): 32.2 µM
- LC50 (SNB-19): > 50 µM
- TGI (SNB-19): > 50 µM
- GI50 (CAKI-1): 17.2 µM
- LC50 (concentration causing 50% net cell kill) (CAKI-1): > 50 µM
- TGI (CAKI-1): > 50 µM
- GI50 (CCRF-CEM): 4880 nM
- LC50 (CCRF-CEM): > 50 µM
- TGI (CCRF-CEM): > 50 µM
- GI50 (TK-10): 29.7 µM
- LC50 (concentration killing 50% of cells) (TK-10): > 50 µM
- TGI (TK-10): > 50 µM
- GI50 (SK-MEL-2): 13.8 µM
- LC50 (SK-MEL-2): > 50 µM
- TGI (SK-MEL-2): 34.1 µM
- GI50 [5]: 19.3 µM
- GI50 (BT-549): 20.5 µM
- LC50 (BT-549): > 50 µM
- TGI (BT-549): > 50 µM
- GI50 (SW-620): 23.6 µM
- LC50 (50% lethal concentration) (SW-620): > 50 µM
- TGI (SW-620): > 50 µM
- GI50 [6]: 14.5 µM
- GI50 (OVCAR-3): 10.2 µM
- TGI (OVCAR-3): 22.8 µM
- CC50 (OVCAR-3): > 50 µM
